Assay results from different studies.
Each line is one published result; the experiments were not run side by side.

`O=C(Nc1cccnn1)N1CCN([C@@H]2CCOc3cc(C(F)(F)F)ccc32)CC1` has a half-life of 3.3 h (male Sprague-Dawley rat; plasma; oral; 0.3 mg/kg).
For `COc1ccc2c3c1O[C@H]1C[C@@H](OC(=O)c4ccccc4)C=C[C@@]31CCN(C)C2`, the half-life was 1.95 h (rat; brain; intravenous; 5 mg/kg).
With `[2H]C([2H])([2H])n1cc2cc(Nc3nc(=O)n(Cc4ncn(C)n4)c(=O)n3Cc3cc(F)c(F)cc3F)c(Cl)cc2n1` the half-life was 3.68 h (male Sprague-Dawley rat; plasma; intravenous; 5 mg/kg).
`Cl.Cl.O=C(CCN1CCCCC1)c1ccc(-c2ccc(C(=O)CCN3CCCCC3)cc2)cc1` gave a half-life of 7.54 h (Sprague-Dawley rat; plasma; oral; 50 mg/kg).
`CC(C)C[C@@H]1NC(=O)[C@H](CC(=O)O)NC(=O)[C@H](Cc2ccccc2)NC(=O)[C@H](Cc2c[nH]cn2)NC(=O)[C@H]([C@@H](C)O)NC(=O)[C@H](Cc2ccccc2)NC(=O)[C@@H](NC(=O)[C@H](C)NC(=O)COCCOCCNC(=O)COCCOCCNC(=O)CC[C@H](NC(=O)CCCCCCCCCCCCCCCCC(=O)O)C(=O)O)CSSC[C@@H](C(=O)O)NC(=O)[C@H](Cc2ccccc2)NC(=O)[C@@H]2CCCN2C(=O)[C@H](Cc2c[nH]c3ccccc23)NC(=O)[C@H](CC(C)C)NC1=O` gave a half-life of 4.17 h (male Sprague-Dawley rat; plasma; intravenous).
The half-life of `Cn1cnc(Cn2c(=O)[nH]/c(=N\c3cc4cn(C)nc4cc3Cl)n(Cc3cc(F)c(F)cc3F)c2=O)n1` is reported as 3.29 h (male Sprague-Dawley rat; plasma; intravenous; 5 mg/kg).
With `Cc1ncc(C)n2nc(/C=C/c3nc(N4CCCC4)cc(N4CCOCC4)n3)nc12` the half-life was 4.6 h (male Sprague-Dawley rat; plasma; intravenous; 0.1 mg/kg).
`COC(=O)C(NC(=O)c1cn(CCCCCF)c2ccccc12)C(C)(C)C` (centres unmarked) has a half-life of 10.3 h (male Sprague-Dawley rat; plasma; subcutaneous; 100 µg/kg).
`CCCC[C@@H]1NC(=O)[C@H](Cc2ccc(O)cc2)NC(=O)[C@@H]2CCCN2C(=O)[C@H](CC(=O)O)NC(=O)[C@H](C)NC(=O)[C@H](Cc2ccccc2)NC(=O)[C@@H]2CSCCC(=O)N3CN(CN(C3)C(=O)CCSC[C@H](NC(C)=O)C(=O)N[C@@H](CC(C)(C)C)C(=O)N[C@@H](CCC(=O)O)C(=O)N[C@@H](CCC(=O)O)C(=O)N[C@H](CCCCNC(=O)CCc3cn(CCOCCOCCOCCOCCOCCC(=O)N[C@H]4CSCCC(=O)N5CN6CN(C5)C(=O)CCSC[C@H](NC(=O)[C@@H](CC(=O)O)NC(=O)[C@H](Cc5cccc7ccccc57)NC(=O)[C@@H]5CCCN5C4=O)C(=O)N[C@@H](CCSC)C(=O)N[C@@H](CCCCNC(=N)N)C(=O)N[C@@H](CC(=O)O)C(=O)N[C@@H](Cc4c[nH]c5ccccc45)C(=O)N[C@@H](CO)C(=O)N[C@@H]([C@@H](C)O)C(=O)N4CCC[C@H]4C(=O)N4C[C@H](O)C[C@H]4C(=O)N[C@@H](Cc4c[nH]c5ccccc45)C(=O)N[C@H](C(N)=O)CSCCC6=O)nn3)C(=O)N3CCC[C@H]3C(=O)N[C@@H](Cc3ccc(O)cc3)C(=O)N2)C(=O)CCSC[C@@H](C(N)=O)NC1=O` has a half-life of 1.7 h (rat; plasma; intravenous; 2 mg/kg).
`O=C([O-])C(=O)[O-].[NH-][C@@H]1CCCC[C@H]1[NH-].[Pt+4]` (relative stereo) gave a half-life of 1.53 h (rat; plasma; oral; 10 mg/kg).
`CCCCCn1cc(C(=O)Nc2cccc3ccccc23)c2ccccc21` gave a half-life of 11.6 h (male Long-Evans rat; plasma; intraperitoneal; 3 mg/kg).
With `N=c1c2c(-c3ccccc3)c(-c3ccccc3)n(Cc3ccccc3)c2ncn1[C@H]1CC[C@H](O)CC1` the half-life was 8.9 h (male Sprague-Dawley rat; plasma; intravenous; 2 mg/kg; single dose).
The half-life of `CCCC[C@@H]1NC(=O)[C@H](Cc2ccc(O)cc2)NC(=O)[C@@H]2CCCN2C(=O)[C@H](CC(=O)O)NC(=O)[C@H](C)NC(=O)[C@H](Cc2ccccc2)NC(=O)[C@@H]2CSCCC(=O)N3CN(CN(C3)C(=O)CCSC[C@H](NC(C)=O)C(=O)N[C@@H](CC(C)(C)C)C(=O)N3CCC[C@H]3C(=O)N[C@@H](CCC(=O)O)C(=O)N[C@H](CCCCNC(=O)CCc3cn(CCOCCOCCOCCN(CCOCCOCCOCCC(=O)N[C@H]4CSCCC(=O)N5CN6CN(C5)C(=O)CCSC[C@H](NC(=O)[C@@H](CC(=O)O)NC(=O)[C@H](Cc5cccc7ccccc57)NC(=O)[C@@H]5CCCN5C4=O)C(=O)N[C@@H](CCSC)C(=O)N[C@@H](CCCCNC(=N)N)C(=O)N[C@@H](CC(=O)O)C(=O)N[C@@H](Cc4c[nH]c5ccccc45)C(=O)N[C@@H](CO)C(=O)N[C@@H]([C@@H](C)O)C(=O)N4CCC[C@H]4C(=O)N4C[C@H](O)C[C@H]4C(=O)N[C@@H](Cc4c[nH]c5ccccc45)C(=O)N[C@H](C(N)=O)CSCCC6=O)CCOCCOCCOCCn4cc(CCC(=O)NCCCC[C@H]5NC(=O)[C@H](CCC(=O)O)NC(=O)[C@@H]6CCCN6C(=O)[C@H](CC(C)(C)C)NC(=O)[C@@H](NC(C)=O)CSCCC(=O)N6CN7CN(C6)C(=O)CCSC[C@H](NC(=O)[C@H](Cc6ccc(O)cc6)NC(=O)[C@@H]6CCCN6C5=O)C(=O)N[C@@H](Cc5ccccc5)C(=O)N[C@@H](C)C(=O)N[C@@H](CC(=O)O)C(=O)N5CCC[C@H]5C(=O)N[C@@H](Cc5ccc(O)cc5)C(=O)N[C@@H](CCCC)C(=O)N[C@H](C(N)=O)CSCCC7=O)nn4)nn3)C(=O)N3CCC[C@H]3C(=O)N[C@@H](Cc3ccc(O)cc3)C(=O)N2)C(=O)CCSC[C@@H](C(N)=O)NC1=O` is reported as 3.1 h (rat; plasma; intravenous; 2 mg/kg).
For `[2H]C([2H])(c1cc(F)c(F)cc1F)n1c(=O)n(Cc2ncn(C)n2)c(=O)[nH]/c1=N\c1cc2cn(C)nc2cc1Cl`, the half-life was 3.37 h (male Sprague-Dawley rat; plasma; intravenous; 5 mg/kg).
